From PubChem
PfG6PD inh: PfG6PD (Plasmodium falciparum) enzyme inhibition; PfGluPho enzyme, NADPH resazurin-diaphorase fluorescence; inhibition, % at 20 µM; 350,000 tested, 0.78% active; AID 504690;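 active = inhibition reaching at least a set limit at 20 µM in the primary screen, cut at about 59% in these data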
G6PDH CS: inhibits Leuconostoc G6PDH, flagging false hits in G6PDH-based assays; Purified L. mesenteroides G6PDH, diaphorase/resazurin coupled fluorescence, 45 min; 200,000 tested, 0.12% active; AID 1020; inhibition, % at 5 µM; in the data active = inhibition above about 50%
HKDC1 inhibitor: HKDC1 (human) hexokinase inhibition; Q2TB90; recombinant HKDC1, G6PDH/diaphorase resazurin coupled fluorescence; inhibition, % at 20 µM; 340,000 tested, 0.16% active; AID 493160;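 active = inhibition above about 35% when tested at 20 µM, limit read from the data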
Target sequence (Q2TB90 whole entry, looked up): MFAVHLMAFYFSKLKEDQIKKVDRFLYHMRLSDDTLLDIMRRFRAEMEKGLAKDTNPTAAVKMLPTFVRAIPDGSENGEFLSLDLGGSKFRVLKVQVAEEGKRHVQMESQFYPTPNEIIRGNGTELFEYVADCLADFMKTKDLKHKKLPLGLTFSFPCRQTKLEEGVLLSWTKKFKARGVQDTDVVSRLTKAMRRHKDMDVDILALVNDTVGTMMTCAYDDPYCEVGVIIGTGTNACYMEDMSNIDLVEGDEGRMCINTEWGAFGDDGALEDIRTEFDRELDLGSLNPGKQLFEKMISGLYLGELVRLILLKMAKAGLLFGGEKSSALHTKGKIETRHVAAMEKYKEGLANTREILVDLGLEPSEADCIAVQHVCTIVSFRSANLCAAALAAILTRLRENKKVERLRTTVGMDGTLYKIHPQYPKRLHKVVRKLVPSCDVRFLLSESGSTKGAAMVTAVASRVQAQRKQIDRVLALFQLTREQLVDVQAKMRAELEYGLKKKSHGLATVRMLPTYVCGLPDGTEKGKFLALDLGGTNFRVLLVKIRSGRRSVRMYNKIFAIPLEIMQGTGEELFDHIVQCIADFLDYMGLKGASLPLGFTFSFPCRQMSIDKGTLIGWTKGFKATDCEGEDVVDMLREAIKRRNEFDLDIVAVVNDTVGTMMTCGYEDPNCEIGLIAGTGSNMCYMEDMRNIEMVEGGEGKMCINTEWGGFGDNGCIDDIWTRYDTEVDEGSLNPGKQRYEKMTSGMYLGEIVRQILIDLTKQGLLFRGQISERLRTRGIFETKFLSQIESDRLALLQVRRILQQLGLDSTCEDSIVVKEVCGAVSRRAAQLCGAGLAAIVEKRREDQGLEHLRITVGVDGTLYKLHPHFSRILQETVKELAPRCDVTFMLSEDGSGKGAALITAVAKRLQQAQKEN
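System: Recombinant HKDC1 hexokinase | Amount: HKDC1 at 5 µg/mL | Reagent: Glucose with 1 mM ATP | Doses: Single 20 µM dose | Incubation: Reaction time 90 min, room temperature, protected from light | Signal: Coupled resazurin fluorescence, excitation 525 nm, emission 613 nm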
Diaphorase inh: diaphorase inhibition or chemical oxidation counter-screen; diaphorase resazurin-to-resorufin fluorescence, NADH, 16 min; bacterial (C. kluyveri) enzyme, not human; inhibition, % at 20 µM; 190,000 tested, 0.69% active; AID 1217;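 active = primary screen inhibition at 20 µM above a set limit, cut at about 50% in these data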
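Assay system – diaphorase enzyme from Clostridium kluyveri · Amount – diaphorase 0.14 U/mL (working solution) · Times – reaction incubation of 16 min at room temperature · Controls – No-NADH positive control and DMSO neutral control · Signal – resorufin fluorescence 544/590 nm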
Diaphorase act: counter-screen for diaphorase-based assays: diaphorase activators and chemical reducers; 190,000 tested, 0.005% active; activation factor at 20 µM; Diaphorase/resazurin coupled assay, resorufin fluorescence, 16 min; hits give high values; 1 = vehicle wells, 0 = NADH-free wells;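 active = diaphorase activity raised at least twofold by the compound at 20 µM; inactive = activation factor below 2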
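Assay system: bacterial diaphorase enzyme (C. kluyveri) / Input: enzyme 0.07 U/mL final / Medium: 50 mM HEPES pH 7.4 with 4.542 mM MgCl2, 0.005% Tween 20 / Doses: single compound dose of 20 µM, 1% DMSO final / Incubation: 16 min enzyme reaction, ambient temperature / Signal: fluorescence, excitation 544 nm and emission 590 nm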
Of the large screens only hits and unclear results are named; the others gave an inactive call. An excerpt weighted towards active compounds, which were near 1.3% of everything screened.

C#CCOCCOCCOCCNc1nc(N2CCN(C(=O)[C@H](CCCCN)n3cc(CCCC)nn3)CC2)nc(N2CCN(C(=O)[C@H](Cc3ccc(O)cc3)n3cc(CCO)nn3)CC2)n1	PfG6PD inh 76
O=c1[nH][nH]c(=S)n1C1CCCCC1	PfG6PD inh 95 (no result: G6PDH CS, Diaphorase inh, Diaphorase act)
NC(=O)c1cc[n+](CC2=C(C(=O)O)N3C(=O)[C@@H](NC(=O)C(c4ccccc4)S(=O)(=O)[O-])[C@H]3SC2)cc1 (stereo partly drawn)	PfG6PD inh 71
CCS(=O)(=O)CCSc1nc2ccccc2s1	none
O=C1CC(C(=O)N2CCc3ccccc32)CN1c1ccc(F)cc1 (stereo not drawn)	none (no result: G6PDH CS, Diaphorase inh, Diaphorase act)
C#CCOCCOCCOCCNc1nc(N2CCN(C(=O)CCCCCCCCCCNC(=O)[C@H](CCCCN)n3cc(CCO)nn3)CC2)nc(N2CCN(C(=O)CCCCCCCCCCNC(=O)[C@H](CCCN=C(N)N)n3cc(C[C@@H](C)CC)nn3)CC2)n1	PfG6PD inh 62 (no result: G6PDH CS, Diaphorase inh, Diaphorase act)
C#CCOCCOCCOCCNc1nc(N2CCN(C(=O)CCCCCCCCCCNC(=O)Cn3cc(CCCCCN)nn3)CC2)nc(N2CCN(C(=O)CCCCCCCCCCNC(=O)[C@H]([C@@H](C)CC)n3cc(CCCCCN)nn3)CC2)n1	PfG6PD inh 66 (no result: G6PDH CS, Diaphorase inh, Diaphorase act)
O=C(NNC(=S)NC(=O)C12CC3CC(CC(C3)C1)C2)c1ccncc1	Diaphorase inh 51
CN(C(=O)COC(=O)c1ccc(=O)n(Cc2ccccc2)n1)C1CCCCC1	none (no result: G6PDH CS, Diaphorase inh, Diaphorase act)
N#Cc1c(-c2cccs2)nc(SCC(=O)c2cccs2)[nH]c1=O	Diaphorase inh 65
CCOC(=O)SC1=N/C(=C\c2ccc(N(C)C)cc2)C(=O)S1	Diaphorase inh 50
CN(CC(=O)Nc1ccc(Cl)cc1)C(=O)CN1C(=O)C2CCCCC2C1=O (stereo not drawn)	none (no result: G6PDH CS, HKDC1 inhibitor, Diaphorase inh, Diaphorase act)
COc1ccc(S(=O)(=O)c2c(O)cc(C)c(NS(=O)(=O)c3ccccc3)c2C)cc1	none (no result: G6PDH CS, Diaphorase inh, Diaphorase act)
CCC(=O)N(C)/C=C1\Sc2ccccc2C1=O	none
CC(=O)c1ccc(N2CCN(C(=O)c3cc(-c4cccnc4)nc4ccc(Br)cc34)CC2)cc1	Diaphorase inh 52
COc1ccc(-c2noc(CSc3nc(-c4ccccc4)cc(=O)[nH]3)n2)cc1OC	Diaphorase inh 67
COc1ccc(NC(=S)NNC(=O)Cn2nc([N+](=O)[O-])cc2C)cc1	none
CO[C@H]1/C=C/O[C@@]2(C)Oc3c(C)c(O)c4c(O)c(c(C=NN5CCN(C)CC5)c(O)c4c3C2=O)NC(=O)/C(C)=C\C=C\[C@H](C)[C@H](O)[C@@H](C)[C@@H](O)[C@@H](C)[C@H](OC(C)=O)[C@@H]1C	none (no result: G6PDH CS, Diaphorase inh, Diaphorase act)
COc1ccc2c(c1)/C(=N/N1C(=O)c3ccccc3C1=O)C(=O)N2	none (no result: PfG6PD inh, HKDC1 inhibitor)
O=C(NCC(=O)N1CCN(c2ccccc2F)CC1)c1ccc(Br)o1	none (no result: G6PDH CS, Diaphorase inh, Diaphorase act)
O=C(N/N=C/c1cc2c(cc1[N+](=O)[O-])OCO2)c1ccc2c(c1)OCO2	none (no result: G6PDH CS, Diaphorase inh, Diaphorase act)
CC(=O)Nc1ccc(C=NNc2ccc(S(=O)(=O)Nc3ccccc3C(=O)O)cc2[N+](=O)[O-])cc1	none (no result: G6PDH CS, Diaphorase inh, Diaphorase act)
Oc1cccc(/C=N/N(Cc2ccccc2)c2ccccc2)c1	none
COc1cc(Cn2nnc3ccccc32)cc(Br)c1O	none (no result: G6PDH CS, Diaphorase inh, Diaphorase act)
COC(=O)c1cc(=O)n(Cc2ccccc2)c(=NCc2ccccc2)s1	none (no result: PfG6PD inh, HKDC1 inhibitor)
O=C(O)c1ccc(Nc2nc(-c3cc4ccccc4oc3=O)cs2)cc1O	Diaphorase inh 88
COC(=O)[C@]1(Cc2ccccc2)N[C@H](CN(C)S(=O)(=O)c2ccc(-c3ccccc3)cc2)[C@@H]2C(=O)N(C)C(=O)[C@@H]21	none (no result: G6PDH CS, Diaphorase inh, Diaphorase act)
O=C(N/N=C1\CC2CC=CC12)c1ccccc1Cl (stereo not drawn)	none
COC(=O)Oc1nsnc1N1CCOCC1	PfG6PD inh 61
CCOC(=O)c1nc(SC)n(C)c1C(=O)OCC	none (no result: G6PDH CS, Diaphorase inh, Diaphorase act)
O=c1cc(O)n(C2CCCCCC2)c(=O)[nH]1	none (no result: G6PDH CS, Diaphorase inh, Diaphorase act)
N[C@@H](C(=O)N[C@@H]1C(=O)N2C(C(=O)O)=C(Cl)CS[C@H]12)c1ccccc1	none
C#CCOCCOCCOCCNc1nc(N2CCN(C(=O)C(Cc3cc4ccccc4[nH]3)n3cc(C(N)Cc4ccc(O)cc4)nn3)CC2)nc(N2CCN(C(=O)C(Cc3cc4ccccc4[nH]3)n3cc(C(N)Cc4ccc(O)cc4)nn3)CC2)n1 (stereo not drawn)	Diaphorase act 2
CC(C)C1C(=O)N(Cc2cn(CC3CCCCC3)nn2)CCS(=O)(=O)N1Cc1ccc(-c2cccc(CO)c2)cc1 (stereo not drawn)	none (no result: G6PDH CS, HKDC1 inhibitor, Diaphorase inh, Diaphorase act)
O=[N+]([O-])c1cc2c(cc1C=Nc1ccccc1)OCO2	PfG6PD inh 87, Diaphorase inh 53
CO[C@H]1C=CO[C@@]2(C)Oc3c(C)c(O)c4c(O)c(c(C=NN5CCN(C6CCCC6)CC5)c(O)c4c3C2=O)NC(=O)C(C)=CC=C[C@H](C)[C@H](O)[C@@H](C)[C@@H](O)[C@@H](C)[C@H](OC(C)=O)[C@@H]1C	Diaphorase inh 84 (no result: PfG6PD inh, HKDC1 inhibitor)
Oc1ccc(/C=N/N(Cc2ccccc2)c2ccccc2)c(O)c1O	Diaphorase inh 87
